From ChEMBL document CHEMBL3421570, “Combinatorial Libraries As a Tool for the Discovery of Novel, Broad-Spectrum Antibacterial Agents Targeting the ESKAPE Pathogens” (J Med Chem, 2015)
In brackets after ≈: the same amount, converted by molar mass. Activity calls are given as the source filed them. No cut-off for these calls is given here.

Legend:
[1] = Induction of hemolysis in human RBC at 10 uM incubated for 15 mins; format: cell-based, Erythrocyte; details: red blood cells, read-out: Activity
How it was run: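 Human RBCs from whole blood, resuspended 20% v/v in HA buffer (NaCl, CaCl2), compound 10 μM, 15 min at 37°C. Centrifuged 5,500 g for 1 min, supernatant OD543 read. Percent hemolysis against DMF vehicle (0%) and 1.0% Triton X-100 (100%); triplicate.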

Enterococcus faecium [2] = experiment: Bactericidal activity against Enterococcus faecium after 24 hrs; format: functional
Acinetobacter baumannii [3] = experiment: Antimicrobial activity against Acinetobacter baumannii assessed as inhibition of microbial growth after 24 hrs; format: functional
How it was run: (§1)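 Broth microdilution against multidrug-resistant clinical ESKAPE isolates. Overnight cultures (TSB for Gram-positives, LB for Gram-negatives) diluted 1:1000 in fresh medium, compound in DMF (≤2.0% DMF) added at decreasing concentrations, 37°C.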

[4] = Cytotoxicity against human A549 cells assessed as cell viability recovery up to 125 uM after 48 hrs by MTT assay; format: cell-based; details: read-out: Activity
How it was run: (§2)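 A549 cells grown in F-12K with L-glutamine, 10% FBS, 1% penicillin-streptomycin, seeded at 1.0 × 10^5 ml−1, allowed to adhere 24 h (37°C, 5% CO2), then exposed to compound in 45% w/v (2-hydroxypropyl)-β-cyclodextrin vehicle for 48 h. MTT 4 h, formazan solubilized in DMSO, absorbance 540 nm. Percent recovery versus vehicle-only; IC50 derived; at least three independent experiments.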

Enterococcus faecium [5] = experiment: Antibiofilm activity against Enterococcus faecium incubated for 24 hrs followed by biofilm resuspension in PBS and measured after 24 hrs; format: functional
How it was run: (§3)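 Biofilms grown 24 h in 96-well plates from overnight cultures standardized to OD600 0.5 in fresh medium (human serum only for S. aureus; TSB for Gram-positives, LB for Gram-negatives). Medium then replaced with fresh medium containing a concentration range above and below MIC, 37°C overnight. After 24 h biofilm resuspended in PBS, serially diluted, plated in duplicate, CFU counted after 24 h at 37°C. Activity relative to untreated; three technical replicates; MBEC50 reported.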

Staphylococcus aureus [6] = experiment: Induction of spontaneous mutation in Staphylococcus aureus at 2 to 10 MIC; format: functional, organism-based
Enterobacter cloacae [7] = experiment: Antibiofilm activity against Enterobacter cloacae incubated for 24 hrs followed by biofilm resuspension in PBS and measured after 24 hrs; format: functional; how it was run: as §3
[8] = Selectivity index, ratio of IC50 for human A549 cells to MIC for Acinetobacter baumannii
Enterobacter cloacae [9] = experiment: Antimicrobial activity against Enterobacter cloacae assessed as inhibition of microbial growth after 24 hrs; format: functional; how it was run: as §1
Staphylococcus aureus [10] = experiment: Bactericidal activity against Staphylococcus aureus after 24 hrs; format: functional
Klebsiella pneumoniae [11] = experiment: Induction of spontaneous mutation in Klebsiella pneumoniae at 2 to 10 MIC; format: functional, organism-based
Staphylococcus aureus [12] = experiment: Bactericidal activity against methicillin-resistant Staphylococcus aureus at MIC measured after drug wash out after 120 mins by time kill assay; format: functional
How it was run: (§4)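 MRSA from stationary phase was regrown 3 h in TSB and seeded at OD600 0.5. […] After 120 min, cells were centrifuged and washed, serially diluted and plated for CFU. Percent recovery is relative to no-drug controls.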

Enterococcus faecium [13] = experiment: Antimicrobial activity against Enterococcus faecium assessed as inhibition of microbial growth after 24 hrs; format: functional; how it was run: as §1
Klebsiella pneumoniae [14] = experiment: Ratio of MIC for Klebsiella pneumoniae measured after 8 cycle passage to MIC for wild type Klebsiella pneumoniae; format: functional
Enterococcus faecium [15] = experiment: Induction of spontaneous mutation in Enterococcus faecium at 2 to 10 MIC; format: functional, organism-based
Acinetobacter baumannii [16] = experiment: Bactericidal activity against Acinetobacter baumannii after 24 hrs; format: functional
Staphylococcus aureus [17] = experiment: Ratio of MIC for Staphylococcus aureus measured after 8 cycle passage to MIC for wild type Staphylococcus aureus; format: functional
Pseudomonas aeruginosa [18] = experiment: Induction of spontaneous mutation in Pseudomonas aeruginosa at 2 to 10 MIC; format: functional, organism-based; details: 2 to 10 x MIC
[19] = Selectivity index, ratio of IC50 for human A549 cells to MIC for Pseudomonas aeruginosa
Pseudomonas aeruginosa [20] = experiment: Antibiofilm activity against Pseudomonas aeruginosa incubated for 24 hrs followed by biofilm resuspension in PBS and measured after 24 hrs; format: functional; how it was run: as §3
Enterococcus faecium [21] = experiment: Antimicrobial activity against Enterococcus faecium assessed as inhibition of microbial growth at 45 uM after 24 hrs; format: functional, organism-based
How it was run: (§5)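 Broth microdilution single-concentration read: overnight cultures diluted 1:1000, compound in DMF (≤2.0%) added, 37°C for 24 h, growth inhibition scored visually by lack of turbidity; triplicate. Gram-positives grown in TSB, Gram-negatives in LB.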

Enterobacter cloacae [22] = experiment: Bactericidal activity against Enterobacter cloacae after 24 hrs; format: functional
[23] = Cytotoxicity against human A549 cells assessed as cell viability recovery at 225 uM after 48 hrs by MTT assay; format: cell-based; details: read-out: Activity; how it was run: as §2
[24] = Selectivity index, ratio of IC50 for human A549 cells to MIC for Enterococcus faecium
Enterobacter cloacae [25] = experiment: Ratio of MIC for Enterobacter cloacae measured after 8 cycle passage to MIC for wild type Enterobacter cloacae; format: functional
Staphylococcus aureus [26] = experiment: Antimicrobial activity against Staphylococcus aureus USA300 strain FPR3757 infected in mouse model of lethal peritonitis assessed as mouse survival at 2 uM, im dosed 1 hr post infection and measured after 5 days post infection; format: functional, organism-based
How it was run: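 Mice, six per group, infected i.p. with 1 × 10^8 CFU ml−1 S. aureus USA300 FPR3757 in PBS with 5% mucin. Compound given i.m. at 2 μM 1 h later; vehicle 45% w/v (2-hydroxypropyl)-β-cyclodextrin in water i.v.; vancomycin i.v. as control. Monitored twice daily for 5 days, pre-moribund animals euthanized. Survival compared by log-rank test.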

Klebsiella pneumoniae [27] = experiment: Bactericidal activity against Klebsiella pneumoniae after 24 hrs; format: functional
Pseudomonas aeruginosa [28] = experiment: Bactericidal activity against Pseudomonas aeruginosa after 24 hrs; format: functional
Enterobacter cloacae [29] = experiment: Induction of spontaneous mutation in Enterobacter cloacae at 2 to 10 MIC; format: functional, organism-based
[30] = Selectivity index, ratio of IC50 for human A549 cells to MIC for Klebsiella pneumoniae
Pseudomonas aeruginosa [31] = experiment: Antimicrobial activity against Pseudomonas aeruginosa assessed as inhibition of microbial growth after 24 hrs; format: functional; how it was run: as §1
Acinetobacter baumannii [32] = experiment: Induction of spontaneous mutation in Acinetobacter baumannii at 2 to 10 MIC; format: functional, organism-based
Acinetobacter baumannii [33] = experiment: Ratio of MIC for Acinetobacter baumannii measured after 8 cycle passage to MIC for wild type Acinetobacter baumannii; format: functional
Pseudomonas aeruginosa [34] = experiment: Antimicrobial activity against Pseudomonas aeruginosa assessed as inhibition of microbial growth at 45 uM after 24 hrs; format: functional, organism-based; how it was run: as §5
Pseudomonas aeruginosa [35] = experiment: Antimicrobial activity against Pseudomonas aeruginosa isolate 1414 assessed as inhibition of microbial growth in presence of 100 uM efflux pump inhibitor reserpine after 24 hrs; format: functional, organism-based
Klebsiella pneumoniae [36] = experiment: Antibiofilm activity against Klebsiella pneumoniae incubated for 24 hrs followed by biofilm resuspension in PBS and measured after 24 hrs; format: functional; how it was run: as §3
Staphylococcus aureus [37] = experiment: Antimicrobial activity against Staphylococcus aureus assessed as inhibition of microbial growth after 24 hrs; format: functional; how it was run: as §1
Enterobacter cloacae [38] = experiment: Antimicrobial activity against Enterobacter cloacae assessed as inhibition of microbial growth at 45 uM after 24 hrs; format: functional, organism-based; how it was run: as §5
Acinetobacter baumannii [39] = experiment: Antimicrobial activity against Acinetobacter baumannii assessed as inhibition of microbial growth at 45 uM after 24 hrs; format: functional, organism-based; how it was run: as §5
Staphylococcus aureus [40] = experiment: Bactericidal activity against methicillin-resistant Staphylococcus aureus assessed as cell survival recovery at MIC measured after drug wash out after 120 mins by time kill assay; format: functional; how it was run: as §4
Staphylococcus aureus [41] = experiment: Antibiofilm activity against Staphylococcus aureus incubated for 24 hrs followed by biofilm resuspension in PBS and measured after 24 hrs; format: functional; how it was run: as §3
Acinetobacter baumannii [42] = experiment: Antibiofilm activity against Acinetobacter baumannii incubated for 24 hrs followed by biofilm resuspension in PBS and measured after 24 hrs; format: functional; how it was run: as §3
Staphylococcus aureus [43] = experiment: Effect on bacterial density of methicillin-resistant Staphylococcus aureus at MIC measured over 2 hrs period by time kill assay; format: functional, organism-based
A549 = experiment: Cytotoxicity against human A549 cells after 48 hrs by MTT assay; format: cell-based; details: A549, 48 h; how it was run: as §2
[44] = Selectivity index, ratio of IC50 for human A549 cells to MIC for Enterobacter cloacae
[45] = Selectivity index, ratio of IC50 for human A549 cells to MIC for Staphylococcus aureus
Klebsiella pneumoniae [46] = experiment: Antimicrobial activity against Klebsiella pneumoniae assessed as inhibition of microbial growth after 24 hrs; format: functional; how it was run: as §1
Staphylococcus aureus [47] = experiment: Antimicrobial activity against Staphylococcus aureus assessed as inhibition of microbial growth at 45 uM after 24 hrs; format: functional, organism-based; how it was run: as §5
Klebsiella pneumoniae [48] = experiment: Antimicrobial activity against Klebsiella pneumoniae assessed as inhibition of microbial growth at 45 uM after 24 hrs; format: functional, organism-based; how it was run: as §5

CCCCCCCN1C(=N)N(CCCC[C@H]2CNC(=N)N2CCC23C[C@H]4C[C@@H](C2)C[C@@H](C3)C4)C[C@@H]1CCCC
hemolysis at 0.25 h, 10 µM [1]: 0.34% | MBC90 (Enterococcus faecium [2]): 3.6 µM (≈ 1.95 µg/mL) | MIC (Acinetobacter baumannii [3]): 1.7 µM | viability at 48 h [4]: 53% | MBEC50 (Enterococcus faecium [5]): 13 µM | Activity (Staphylococcus aureus [6]): inactive | MBEC50 (Enterobacter cloacae [7]): 15 µM | Selectivity Index [8]: 88 | MIC (Enterobacter cloacae [9]): 1.7 µM | MBC90 (Staphylococcus aureus [10]): 2.9 µM (≈ 1.57 µg/mL) | Activity (Klebsiella pneumoniae [11]): inactive | fold change (FC) (Staphylococcus aureus [12]): 2.5 | MIC (Enterococcus faecium [13]): 1.7 µM | Ratio (Klebsiella pneumoniae [14]): <=8 | Activity (Enterococcus faecium [15]): inactive | MBC90 (Acinetobacter baumannii [16]): 4.7 µM (≈ 2.54 µg/mL) | Ratio (Staphylococcus aureus [17]): 16 | Activity (Pseudomonas aeruginosa [18]): inactive | Selectivity Index [19]: 88 | MBEC50 (Pseudomonas aeruginosa [20]): 5 µM | growth inhibition (GI) (Enterococcus faecium [21]): Active | MBC90 (Enterobacter cloacae [22]): 2.7 µM (≈ 1.46 µg/mL) | viability at 48 h, 225 µM [23]: 35% | Selectivity Index [24]: 88 | Ratio (Enterobacter cloacae [25]): <=8 | Activity (Staphylococcus aureus [26]): Active | MBC90 (Klebsiella pneumoniae [27]): 2.6 µM (≈ 1.41 µg/mL) | MBC90 (Pseudomonas aeruginosa [28]): 2.8 µM (≈ 1.51 µg/mL) | Activity (Enterobacter cloacae [29]): inactive | Selectivity Index [30]: 88 | MIC (Pseudomonas aeruginosa [31]): 1.7 µM | Activity (Acinetobacter baumannii [32]): inactive | Ratio (Acinetobacter baumannii [33]): <=8 | growth inhibition (GI) (Pseudomonas aeruginosa [34]): Active | growth inhibition (GI) (Pseudomonas aeruginosa [35]): Active | MBEC50 (Klebsiella pneumoniae [36]): 8.6 µM | MIC (Staphylococcus aureus [37]): 1.7 µM | growth inhibition (GI) (Enterobacter cloacae [38]): Active | growth inhibition (GI) (Acinetobacter baumannii [39]): Active | Survival (Staphylococcus aureus [40]): 0.2% | MBEC50 (Staphylococcus aureus [41]): 6.4 µM | MBEC50 (Acinetobacter baumannii [42]): 24 µM | Activity (Staphylococcus aureus [43]): inactive | IC50 (A549): 146 µM | Selectivity Index [44]: 88 | Selectivity Index [45]: 88 | MIC (Klebsiella pneumoniae [46]): 1.7 µM | growth inhibition (GI) (Staphylococcus aureus [47]): Active | growth inhibition (GI) (Klebsiella pneumoniae [48]): Active
